Assay results from ChEMBL document CHEMBL3797175, “Discovery of 6-(difluoro(6-(4-fluorophenyl)-[1,2,4]triazolo[4,3-b][1,2,4]triazin-3-yl)methyl)quinoline as a highly potent and selective c-Met inhibitor” (Eur J Med Chem, 2016).
Active and inactive are the calls of the source. No cut-off for these calls is given here.

What was measured:
[1] = Selectivity ratio of IC50 for human NCI-HCC827 cells to IC50 for mouse BAF3 cells expressing TPR-MET; assay type: ADME, cell-based
Outline: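 Each cell line was seeded in 96-well plates, then exposed the next day to a range of compound concentrations for 72 h. Growth was read by SRB or MTT assay, and IC50 was fitted by a four-parameter concentration-response curve. Each concentration was run at least in triplicate, in at least 2 experiments. BaF3/TPR-Met are murine pre-B BaF3 cells transfected with TPR-MET cDNA and selected in puromycin.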

[2] = Volume of distribution at steady state in Sprague-Dawley rat at 2 mg/kg, iv administered as single dose; assay type: ADME, organism-based; settings: in vivo, read-out: Vdss
Outline: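 Male Sprague-Dawley rats (n=3), single dose. IV 2 mg/kg in 1% DMA/9% Cremophor/90% saline; PO 10 mg/kg in 0.5% CMC-Na. For one compound, IV 10 mg/kg in DMSO/Tween 80/PEG40 and PO 10 mg/kg in 10% DMSO/5% Tween 80/85% saline.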

[3] = Selectivity ratio of IC50 for human NCI-H661 cells to IC50 for human EBC1 cells; assay type: ADME, cell-based
Outline: (§1)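 Both IC50s in each ratio come from one proliferation assay. Cells were seeded and exposed the next day to a range of concentrations for 72 h, then read by SRB or MTT. IC50s were fitted by four-parameter concentration–response, with each concentration at least in triplicate and at least 2 experiments. BaF3/TPR-Met is murine pre-B BaF3 transfected with TPR-MET and puromycin-selected.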

[4] = Selectivity ratio of IC50 for human AGS cells to IC50 for mouse BAF3 cells expressing TPR-MET; assay type: ADME, cell-based; outline: as §1
[5] = Selectivity ratio of IC50 for human Calu3 cells to IC50 for human MKN45 cells; assay type: ADME, cell-based; settings: mkn-45; outline: as §1
[6] = Selectivity ratio of IC50 for human BGC823 cells to IC50 for mouse BAF3 cells expressing TPR-MET; assay type: ADME, cell-based; outline: as §1
[7] = Clearance in Sprague-Dawley rat at 2 mg/kg, iv administered as single dose; assay type: ADME, organism-based; settings: in vivo
Outline: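 Male Sprague Dawley rats (n=3), single dose. iv 2 mg/kg in 1% DMA/9% Cremophor/90% saline. po 10 mg/kg in 0.5% CMC-Na. Where iv was 10 mg/kg: 10% DMSO/10% Tween 80/80% (40% PEG40); po in that case in 10% DMSO/5% Tween 80/85% saline.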

[8] = Antiproliferative activity against human Bel7404 cells after 72 hrs by SRB or MTT assay; assay type: functional, cell-based; settings: BEL-7404, 72 h
Outline: (§2)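 Cells seeded, exposed next day to a range of concentrations for 72 h. Growth read by sulforhodamine B or MTT. IC50 from four-parameter concentration-response fit. Each concentration tested at least in triplicate, with at least 2 experiments.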

[9] = Selectivity ratio of IC50 for human NCI-H3122 cells to IC50 for human MKN45 cells; assay type: ADME, cell-based; settings: mkn-45; outline: as §1
[10] = Selectivity ratio of IC50 for human NCI-H1299 cells to IC50 for mouse BAF3 cells expressing TPR-MET; assay type: ADME, cell-based; outline: as §1
[11] = Antiproliferative activity against human PANC1 cells after 72 hrs by SRB or MTT assay; assay type: functional, cell-based; settings: PANC-1, 72 h; outline: as §2
[12] = target: Tyrosine-protein kinase receptor TYRO3 (Homo sapiens) (UniProt Q06418); assay: Inhibition of recombinant TYRO3 (unknown origin) using poly (Glu, Tyr) 4:1 as substrate at 1000 nM incubated for 60 mins by ELISA relative to control
Outline: (§3)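 Recombinant tyrosine kinases assayed on wells precoated with poly(Glu,Tyr)4:1 (20 µg/mL). ATP 10 µmol/L in HEPES pH 7.4 buffer with MgCl2, MnCl2, Na3VO4 and DTT; compound in 1% DMSO, 1% DMSO as control. Reaction 60 min at 37 °C. Phosphotyrosine detected with PY99 and HRP anti-mouse, o-phenylenediamine, A490. Inhibition % relative to control; two experiments.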

[13] = Selectivity ratio of IC50 for human 786-0 cells to IC50 for mouse BAF3 cells expressing TPR-MET; assay type: ADME, cell-based; outline: as §1
[14] = Selectivity ratio of IC50 for human NCI-HCC827 cells to IC50 for human EBC1 cells; assay type: ADME, cell-based; outline: as §1
[15] = Selectivity ratio of IC50 for human AGS cells to IC50 for human MKN45 cells; assay type: ADME, cell-based; outline: as §1
[16] = Selectivity ratio of IC50 for human HCT116 cells to IC50 for human EBC1 cells; assay type: ADME, cell-based; settings: hct-116; outline: as §1
[17] = target: Receptor-type tyrosine-protein kinase FLT3 (Homo sapiens) (UniProt P36888); assay: Inhibition of recombinant FLT3 (unknown origin) using poly (Glu, Tyr) 4:1 as substrate at 1000 nM incubated for 60 mins by ELISA relative to control; outline: as §3
[18] = Selectivity ratio of IC50 for human NCI-H3122 cells to IC50 for human EBC1 cells; assay type: ADME, cell-based; outline: as §1
[19] = Antiproliferative activity against human NCI-H3122 cells after 72 hrs by SRB or MTT assay; assay type: functional, cell-based; settings: NCI-H3122, 72 h; outline: as §2
[20] = target: Hepatocyte growth factor receptor (Homo sapiens, UniProt P08581); assay: Inhibition of c-Met in human MKN45 cells assessed as reduction in AKT phosphorylation at Serine 473 at 10 nM after 1 hr by Western blot analysis; assay type: cell-based; settings: MKN-45
Outline: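 EBC-1 or MKN45 cells treated with compound 1 h at 37 °C without HGF, then lysed in 1× SDS sample buffer. Lysates run on 10% SDS-PAGE and transferred to nitrocellulose. Probed with antibodies to c-Met, phospho-c-Met, phospho-ERK1/2, phospho-AKT, AKT and GAPDH, then HRP secondary. ECL detection.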

[21] = Antiproliferative activity against human SPCA4 cells after 72 hrs by SRB or MTT assay; assay type: functional, cell-based; settings: SPC-A4, 72 h; outline: as §2
[22] = Selectivity ratio of IC50 for human NCI-H596 cells to IC50 for human EBC1 cells; assay type: ADME, cell-based; outline: as §1
[23] = Selectivity ratio of IC50 for human NCI-H1299 cells to IC50 for human MKN45 cells; assay type: ADME, cell-based; outline: as §1
[24] = Antitumor activity against human EBC1 cells xenografted in athymic nude mouse assessed as tumor growth inhibition at 12.5 mg/kg, po bid for 21 days measured twice a week during compound dosing relative to control; assay type: functional; settings: EBC-1, po, 504 h, read-out: TGI
Outline: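 Nude mice bearing s.c. tumours. Cells were first grown s.c. to 700–800 mm³, then 1.5 mm³ fragments were transplanted s.c. into the right flank. Mice were randomised at 100–200 mm³ (n=6 treated, n=12 vehicle) and dosed orally twice daily for 21 days. Caliper measurement twice weekly; TV = length×width²/2. TGI taken on the final day versus vehicle; Student's t test.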

Sequence of Receptor-type tyrosine-protein kinase FLT3 (Homo sapiens) (P36888 whole entry): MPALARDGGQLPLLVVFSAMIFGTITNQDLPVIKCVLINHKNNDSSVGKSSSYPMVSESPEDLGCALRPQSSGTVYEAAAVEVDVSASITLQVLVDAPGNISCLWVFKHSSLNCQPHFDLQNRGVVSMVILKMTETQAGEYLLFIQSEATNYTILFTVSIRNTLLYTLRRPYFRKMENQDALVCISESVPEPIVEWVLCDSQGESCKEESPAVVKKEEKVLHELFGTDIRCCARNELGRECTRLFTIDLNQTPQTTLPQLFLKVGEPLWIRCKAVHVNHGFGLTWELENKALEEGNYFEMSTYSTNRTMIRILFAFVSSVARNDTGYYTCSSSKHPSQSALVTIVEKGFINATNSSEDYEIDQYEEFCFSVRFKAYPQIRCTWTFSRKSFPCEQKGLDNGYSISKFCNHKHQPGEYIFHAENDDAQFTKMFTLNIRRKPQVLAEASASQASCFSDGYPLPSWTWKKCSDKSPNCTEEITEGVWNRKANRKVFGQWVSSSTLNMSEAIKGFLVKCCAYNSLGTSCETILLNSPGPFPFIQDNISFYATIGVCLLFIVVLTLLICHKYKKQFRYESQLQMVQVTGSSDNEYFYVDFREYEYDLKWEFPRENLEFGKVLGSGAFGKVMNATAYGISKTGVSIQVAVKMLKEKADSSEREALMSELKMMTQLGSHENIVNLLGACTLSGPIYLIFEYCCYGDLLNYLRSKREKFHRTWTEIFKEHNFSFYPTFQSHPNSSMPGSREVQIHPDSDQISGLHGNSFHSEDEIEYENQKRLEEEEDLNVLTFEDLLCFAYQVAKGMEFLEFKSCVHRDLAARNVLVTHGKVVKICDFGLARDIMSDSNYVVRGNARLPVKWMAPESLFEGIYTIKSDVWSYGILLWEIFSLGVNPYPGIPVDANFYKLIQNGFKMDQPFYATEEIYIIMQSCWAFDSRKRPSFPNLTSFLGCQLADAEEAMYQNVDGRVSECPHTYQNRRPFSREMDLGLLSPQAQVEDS
Sequence of Hepatocyte growth factor receptor (P08581 whole entry): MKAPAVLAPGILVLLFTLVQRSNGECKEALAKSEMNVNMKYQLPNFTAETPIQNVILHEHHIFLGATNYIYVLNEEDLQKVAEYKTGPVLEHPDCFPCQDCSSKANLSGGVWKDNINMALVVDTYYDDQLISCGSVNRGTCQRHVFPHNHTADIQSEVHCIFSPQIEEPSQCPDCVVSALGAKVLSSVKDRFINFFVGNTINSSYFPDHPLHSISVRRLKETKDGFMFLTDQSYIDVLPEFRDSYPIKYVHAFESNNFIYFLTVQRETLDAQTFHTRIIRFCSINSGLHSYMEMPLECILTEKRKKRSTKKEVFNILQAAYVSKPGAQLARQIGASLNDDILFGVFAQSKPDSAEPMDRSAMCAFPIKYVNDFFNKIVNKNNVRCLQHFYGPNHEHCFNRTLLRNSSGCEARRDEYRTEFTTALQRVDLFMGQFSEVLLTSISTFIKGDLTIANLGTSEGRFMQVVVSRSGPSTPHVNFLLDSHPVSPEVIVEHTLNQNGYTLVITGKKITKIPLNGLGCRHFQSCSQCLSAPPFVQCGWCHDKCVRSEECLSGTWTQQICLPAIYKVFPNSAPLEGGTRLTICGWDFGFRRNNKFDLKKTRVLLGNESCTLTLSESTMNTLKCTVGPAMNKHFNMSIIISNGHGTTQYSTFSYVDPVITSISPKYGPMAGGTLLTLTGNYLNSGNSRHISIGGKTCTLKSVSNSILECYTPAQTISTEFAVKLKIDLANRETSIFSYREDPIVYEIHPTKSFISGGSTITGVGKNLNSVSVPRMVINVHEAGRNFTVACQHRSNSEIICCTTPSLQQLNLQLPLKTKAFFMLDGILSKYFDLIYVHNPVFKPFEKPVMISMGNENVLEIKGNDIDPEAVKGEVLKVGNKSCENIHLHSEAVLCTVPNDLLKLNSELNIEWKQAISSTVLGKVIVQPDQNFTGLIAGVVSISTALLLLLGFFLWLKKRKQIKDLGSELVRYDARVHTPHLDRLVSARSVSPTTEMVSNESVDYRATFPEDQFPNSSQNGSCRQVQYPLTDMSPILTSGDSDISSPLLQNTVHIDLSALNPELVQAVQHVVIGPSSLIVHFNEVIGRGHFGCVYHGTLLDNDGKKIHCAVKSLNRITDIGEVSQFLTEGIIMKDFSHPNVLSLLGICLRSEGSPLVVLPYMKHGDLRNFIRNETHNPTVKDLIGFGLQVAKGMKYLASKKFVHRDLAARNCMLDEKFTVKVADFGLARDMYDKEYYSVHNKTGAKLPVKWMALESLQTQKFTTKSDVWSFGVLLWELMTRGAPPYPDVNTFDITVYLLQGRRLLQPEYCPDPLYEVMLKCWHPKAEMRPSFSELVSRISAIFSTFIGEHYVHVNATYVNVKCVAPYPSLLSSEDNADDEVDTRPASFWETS
Sequence of Tyrosine-protein kinase receptor TYRO3 (Homo sapiens) (Q06418 whole entry): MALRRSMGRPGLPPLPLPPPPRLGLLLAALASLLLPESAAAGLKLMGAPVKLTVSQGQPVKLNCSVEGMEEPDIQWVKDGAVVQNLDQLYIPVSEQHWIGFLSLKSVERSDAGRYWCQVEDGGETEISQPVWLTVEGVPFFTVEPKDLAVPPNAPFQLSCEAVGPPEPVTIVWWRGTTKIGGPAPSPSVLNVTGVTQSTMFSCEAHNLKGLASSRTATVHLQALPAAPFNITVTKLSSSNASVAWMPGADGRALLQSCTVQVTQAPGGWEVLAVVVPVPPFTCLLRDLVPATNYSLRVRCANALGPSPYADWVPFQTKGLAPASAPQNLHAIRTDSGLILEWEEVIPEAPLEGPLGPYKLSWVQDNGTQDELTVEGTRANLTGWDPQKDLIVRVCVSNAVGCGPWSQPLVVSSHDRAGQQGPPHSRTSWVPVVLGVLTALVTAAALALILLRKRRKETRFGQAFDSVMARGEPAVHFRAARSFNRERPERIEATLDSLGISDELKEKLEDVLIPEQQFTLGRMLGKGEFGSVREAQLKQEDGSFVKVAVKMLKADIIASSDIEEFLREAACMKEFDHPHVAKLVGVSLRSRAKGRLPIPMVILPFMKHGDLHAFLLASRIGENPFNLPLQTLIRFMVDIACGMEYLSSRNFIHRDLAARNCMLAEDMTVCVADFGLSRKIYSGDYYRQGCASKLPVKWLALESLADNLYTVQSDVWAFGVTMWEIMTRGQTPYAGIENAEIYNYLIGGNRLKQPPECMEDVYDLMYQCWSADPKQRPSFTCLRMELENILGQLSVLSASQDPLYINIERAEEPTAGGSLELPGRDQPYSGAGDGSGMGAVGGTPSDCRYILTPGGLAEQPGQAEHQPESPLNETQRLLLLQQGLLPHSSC

Structure (SMILES): Fc1ccc(-c2cnc3nnc(C(F)(F)c4ccc5ncccc5c4)n3n2)cc1
- Ratio IC50 [1]: 10000
- Vd [2]: 4.89 L/kg
- Ratio IC50 [3]: 10000
- Ratio IC50 [4]: 10000
- Ratio IC50 [5]: > 10000
- Ratio IC50 [6]: > 10000
- clearance [7]: 47.2 mL/min/kg
- IC50 [8]: > 10 µM
- Ratio IC50 [9]: 10000
- Ratio IC50 [10]: 10000
- IC50 [11]: > 10 µM
- inhibition [12]: 10.1%
- Ratio IC50 [13]: 10000
- Ratio IC50 [14]: 10000
- Ratio IC50 [15]: 10000
- Ratio IC50 [16]: 10000
- inhibition [17]: 12.3%
- Ratio IC50 [18]: 10000
- IC50 [19]: > 10 µM
- inhibition [20]: Active
- IC50 [21]: > 10 µM
- Ratio IC50 [22]: 10000
- Ratio IC50 [23]: 10000
- inhibition in vivo at 12.5 mg/kg [24]: 75.6%
